Results on three compounds are retold here after ChEMBL document CHEMBL3627626, “6-Substituted Pyrrolo[2,3-d]pyrimidine Thienoyl Regioisomers as Targeted Antifolates for Folate Receptor α and the Proton-Coupled Folate Transporter in Human Tumors” (J Med Chem, 2015).

In general, pIC50 refers to the IC50 on a negative log10 scale, so that one unit is a factor of ten. As a reminder, the T/C is the ratio of treated to control. As a reminder, the pKi is −log10 of the Ki, conventionally taken in molar units.

A short description of data set [1]: Binding affinity to human RFC expressed in Chinese hamster PC43-10 cells assessed as cell growth inhibition after 96 hrs by CellTiter-Blue assay. Background: The colour change of resazurin is a common sign of viable cells or microbes.
In data set [2] the test system is SK-OV-3. Briefly: Antitumor activity against human SKOV3 cells expressing RFC/PCFT/FRalpha xenografted in folate-deficient diet fed NCR SCID mouse assessed as delay in tumor growth at 28 mg/kg, iv administered every 4 days on day 3, 7, 11 measured twice per week. The data set is classed as functional, organism-based. In short, it runs like this: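 Female NCR SCID mice, 10 weeks old, given bilateral subcutaneous SKOV3 tumor fragments and randomized at 5 mice/group. Fed ad libitum a folate-deficient diet or a standard folate-replete diet. Dosed intravenously at 0.2 mL/injection on a Q4dx3 schedule (days 3, 7, 11). […] Tumors measured twice weekly; mice weighed daily.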

The test system of data set [3] is SK-OV-3. Briefly: Antitumor activity against human SKOV3 cells expressing RFC/PCFT/FRalpha xenografted in folate-replete diet fed NCR SCID mouse assessed as tumor growth inhibition at 28 mg/kg, iv administered every 4 days on day 3, 7, 11 measured on day 21 relative to control. The class given is functional. In short, it runs like this: (§1)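 Ten-week-old female NCR SCID mice, fed a folate-deficient or standard folate-replete diet, were implanted subcutaneously and bilaterally with SKOV3 tumour fragments. Randomised at 5 mice/group. Dosed intravenously, 0.2 mL per injection, in 5% ethanol/1% Tween-80/0.5% NaHCO3 in water at pH 6.5, on days 3, 7 and 11. Tumours measured twice weekly and mice weighed daily. T/C taken on day 21; growth delay and log cell kill also reported.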

Data set [4] has as its system SK-OV-3. Briefly: Antiproliferative activity against human SKOV3 cells after 96 hrs by CellTiter-Blue assay. The conditions noted are these: SK-OV-3, 96 h. The data set is classed as functional, cell-based. In short, it runs like this:
(§2)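 IGROV1 and SKOV3 cells plated at ~2500–5000 cells/well in folate-free RPMI 1640 with 10% dialyzed FBS, antibiotics and 2 nM LCV, over a range of drug concentrations, ±200 nM folic acid in parallel. Incubated up to 96 h. Viability read by Cell Titer Blue fluorescence (ex 560/em 590 nm).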

In data set [5] the test system is IGROV-1. Briefly: Antiproliferative activity against human IGROV1 cells after 96 hrs by CellTiter-Blue assay. The class given is functional, cell-based. To be noted: IGROV-1, 96 h. In short, it runs like this: as §2
Data set [6] addresses Folate receptor beta (Homo sapiens) (UniProt P14207). Briefly: Displacement of [3H]-folic acid from human FRbeta expressed in Chinese hamster D4 cells after 15 mins relative to folic acid. The class given is cell-based. In short, it runs like this:
(§3)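 Competitive binding to surface folate receptor on RT16 (FRα) or D4 (FRβ) CHO cells. Cells were acid-washed (pH 3.5) to strip bound folate, then incubated in HEPES-buffered saline pH 7.4 with 50 nM [3H]folic acid plus unlabeled ligand (0–1000 nM) for 15 min at 0 °C. Bound label was normalised to protein. Affinity is the inverse molar ratio for 50% displacement, with folic acid set to 1. Mean of 4–10 experiments ±SE.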
(In a radioligand displacement assay an active substance lowers the binding of a labelled ligand.)

The target of data set [7] is T1, Trifunctional purine biosynthetic protein adenosine-3 (Homo sapiens) (UniProt P22102).
T1 sequence (whole entry): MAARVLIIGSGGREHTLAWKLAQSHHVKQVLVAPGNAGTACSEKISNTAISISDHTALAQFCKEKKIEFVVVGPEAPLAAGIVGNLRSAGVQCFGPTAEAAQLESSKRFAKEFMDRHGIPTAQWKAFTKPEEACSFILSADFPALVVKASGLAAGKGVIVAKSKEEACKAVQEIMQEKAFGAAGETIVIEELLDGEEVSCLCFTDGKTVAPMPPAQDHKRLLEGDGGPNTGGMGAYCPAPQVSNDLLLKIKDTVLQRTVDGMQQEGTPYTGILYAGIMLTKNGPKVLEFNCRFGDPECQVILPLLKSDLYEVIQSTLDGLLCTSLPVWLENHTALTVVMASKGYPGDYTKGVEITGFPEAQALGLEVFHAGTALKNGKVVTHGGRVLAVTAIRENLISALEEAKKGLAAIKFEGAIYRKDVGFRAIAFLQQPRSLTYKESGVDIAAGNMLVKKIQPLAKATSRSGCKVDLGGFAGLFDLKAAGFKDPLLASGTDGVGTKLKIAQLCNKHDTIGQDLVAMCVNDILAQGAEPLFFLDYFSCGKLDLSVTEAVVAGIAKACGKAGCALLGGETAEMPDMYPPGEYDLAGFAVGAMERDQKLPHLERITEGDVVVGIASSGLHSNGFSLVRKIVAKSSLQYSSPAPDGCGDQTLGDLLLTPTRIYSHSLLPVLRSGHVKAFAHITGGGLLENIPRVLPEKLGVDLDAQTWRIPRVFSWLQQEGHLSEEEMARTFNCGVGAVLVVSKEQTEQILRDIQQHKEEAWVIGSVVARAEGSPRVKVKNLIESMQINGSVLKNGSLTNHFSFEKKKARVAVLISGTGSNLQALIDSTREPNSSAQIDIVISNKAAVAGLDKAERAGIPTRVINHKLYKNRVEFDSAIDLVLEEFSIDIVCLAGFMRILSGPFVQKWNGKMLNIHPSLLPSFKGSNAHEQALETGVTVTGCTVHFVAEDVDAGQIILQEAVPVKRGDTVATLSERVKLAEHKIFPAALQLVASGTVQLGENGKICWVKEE
Briefly: Inhibition of GARFTase in human KB cells expressing FRalpha/PCFT/RFC assessed as cell growth inhibition after 96 hrs by CellTiter-Blue assay in presence of AICA. The data set is classed as cell-based.

Data set [8] has as its system SK-OV-3. Briefly: Antiproliferative activity against human SKOV3 cells after 96 hrs by CellTiter-Blue assay in presence of 200 nM folic acid. The class given is functional, cell-based. The conditions noted are these: SK-OV-3, 96 h. In short, it runs like this:
as §2

In data set [9] the test system is KB. Briefly: Antiproliferative activity against human KB cells expressing FRalpha/PCFT/RFC assessed as cell growth inhibition after 96 hrs by CellTiter-Blue assay in presence of 200 nM folic acid. The class given is functional, cell-based.
Data set [10] deals with Mus musculus. Briefly: Toxicity in folate-replete diet fed NCR SCID mouse xenografted with human SKOV3 cells expressing RFC/PCFT/FRalpha assessed as body weight loss at 28 mg/kg, iv administered every 4 days on day 3, 7, 11. The class given is organism-based, SK-OV-3. The conditions noted are these: in vivo, 96 h. Background: In xenograft studies the graft and the host belong to different species.

For data set [11], the target named is T1, Trifunctional purine biosynthetic protein adenosine-3 (Homo sapiens). Briefly: Inhibition of GARFTase in human KB cells expressing FRalpha/PCFT/RFC assessed as cell growth inhibition after 96 hrs by CellTiter-Blue assay in presence of adenosine. The data set is classed as cell-based.
Data set [12] addresses Folate receptor alpha (Homo sapiens) (UniProt P15328). Briefly: Displacement of [3H]-folic acid from human FRalpha expressed in Chinese hamster RT16 cells after 15 mins relative to folic acid. The class given is cell-based. In short, it runs like this: as §3
Data set [13] has as its system Mus musculus. Briefly: Toxicity in folate-deficient diet fed NCR SCID mouse xenografted with human SKOV3 cells expressing RFC/PCFT/FRalpha assessed as body weight loss at 28 mg/kg, iv administered every 4 days on day 3, 7, 11 relative to control. The data set is classed as organism-based, SK-OV-3. The conditions noted are these: in vivo, 96 h. In short, it runs like this: as §1

Data set [14] addresses T2, Proton-coupled folate transporter (Homo sapiens) (UniProt Q96NT5).
T2 sequence (whole entry): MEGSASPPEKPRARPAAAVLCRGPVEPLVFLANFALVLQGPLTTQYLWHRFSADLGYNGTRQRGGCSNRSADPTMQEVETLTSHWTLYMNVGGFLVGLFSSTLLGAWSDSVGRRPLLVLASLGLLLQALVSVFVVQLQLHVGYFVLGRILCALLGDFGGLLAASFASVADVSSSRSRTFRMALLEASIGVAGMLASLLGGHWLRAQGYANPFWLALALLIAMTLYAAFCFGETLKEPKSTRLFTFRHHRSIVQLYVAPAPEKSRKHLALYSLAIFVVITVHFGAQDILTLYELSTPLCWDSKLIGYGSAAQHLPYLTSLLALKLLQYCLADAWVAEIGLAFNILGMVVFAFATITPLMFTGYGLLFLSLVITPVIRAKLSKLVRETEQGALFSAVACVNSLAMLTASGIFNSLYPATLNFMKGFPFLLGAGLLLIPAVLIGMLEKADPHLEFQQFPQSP
Briefly: Binding affinity to human PCFT expressed in Chinese hamster R2/PCFT4 cells assessed as intracellular drug transport rate at 37 degC at pH 6.8 measured over 2 mins by Lineweaver-Burk plot analysis. The data set is classed as cell-based. In outline: (§4)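 R2/PCFT4 CHO cells were grown as monolayers, transferred to spinner flasks, and used as suspensions (5–10 × 10⁷ cells). Uptake was quenched with ice-cold DPBS and cells were NaOH-solubilized. Results are pmol/mg protein; Kt and Vmax come from Lineweaver–Burke plots.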

The target of data set [15] is T2, Proton-coupled folate transporter (Homo sapiens). Briefly: Binding affinity to human PCFT expressed in Chinese hamster R2/PCFT4 cells assessed as intracellular drug transport rate at 37 degC at pH 5.5 measured over 2 mins by Lineweaver-Burk plot analysis. The data set is classed as cell-based. In outline: as §4
Data set [16] relates to R2. Briefly: Cellular uptake in PCFT-null Chinese hamster R2 cells at 0.5 uM at 37 degC at pH 5.5 measured over 2 mins. The class given is ADME, cell-based, Cricetulus griseus. To be noted: r2, pH 5.5, 2 min. In short, it runs like this:
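R2/PCFT4 or PCFT-null R2 CHO cells were grown in suspension from spinner flasks. Uptake of 0.5 μM [3H]drug measured over 2 min at 37 °C in MES-buffered saline pH 5.5, with or without 10 μM unlabeled competitor. Uptake was quenched with ice-cold DPBS and cells solubilised in NaOH. Results are pmol/mg protein, mean ±SEM of three experiments.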

In data set [17] the target is T3, Trifunctional purine biosynthetic protein adenosine-3 (Homo sapiens, UniProt P22102).
T3 sequence (P22102 whole entry): T1 sequence (whole entry)
Briefly: Inhibition of human recombinant His-tagged GARFTase assessed as formation of 5,8-dideazafolate from 10-formyl-5,80-dideazafolic acid measured every 15 secs over 20 mins by spectrophotometric analysis.

Data set [18] deals with T3, Trifunctional purine biosynthetic protein adenosine-3. Briefly: Inhibition of GARFTase in human KB cells expressing FRalpha/PCFT/RFC assessed as incorporation of [14C(U)]-glycine into [14C]-formyl GAR preincubated for 1 hr followed by azaserine, L-glutamine, 14C(U)]-glycine addition measured after 16 hrs. The data set is classed as cell-based. In short, it runs like this:
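In situ assay in KB cells. Cells were exposed to a range of drug concentrations with [14C]glycine for 16 h under proliferation-assay conditions, with azaserine present. Radiolabelled metabolites were extracted and separated on anion exchange columns, and [14C]formyl GAR quantified. Mean ±SE of three experiments.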

Each structure is given as a SMILES string. pIC50, pKi: −log10 of the molar value. Calls of active or inactive are those of the source. The calls are words filed in the database; no cut-off is given here.

Sequence of Folate receptor alpha (Homo sapiens) (P15328 25-234 limits assumed): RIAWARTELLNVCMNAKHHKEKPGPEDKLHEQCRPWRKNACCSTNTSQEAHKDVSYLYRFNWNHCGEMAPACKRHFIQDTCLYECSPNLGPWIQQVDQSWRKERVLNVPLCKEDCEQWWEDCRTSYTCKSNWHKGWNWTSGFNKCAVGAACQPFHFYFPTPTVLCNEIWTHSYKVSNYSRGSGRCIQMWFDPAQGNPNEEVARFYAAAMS
Sequence of Folate receptor beta (Homo sapiens) (P14207 17-230 limits assumed): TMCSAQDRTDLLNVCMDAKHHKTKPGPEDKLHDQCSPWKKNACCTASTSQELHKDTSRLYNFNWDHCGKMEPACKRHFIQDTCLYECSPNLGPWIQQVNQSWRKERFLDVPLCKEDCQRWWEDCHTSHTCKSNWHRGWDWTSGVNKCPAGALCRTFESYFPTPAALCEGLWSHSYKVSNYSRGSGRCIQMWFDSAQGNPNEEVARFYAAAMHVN

For the compound `Nc1nc2[nH]c(CCCc3ccc(C(=O)N[C@@H](CCC(=O)O)C(=O)O)s3)cc2c(=O)[nH]1`, the pIC50 in data set [1] was 7.00; in [4], 8.66; in data set [5], 9.14; in [8] it was 7.33; in data set [9] it was 7.00. For the same compound, the outcome in data set [2] was Active. Further, the T/C in data set [3] is 79%. For the same compound, the Activity in [6] is 50%; in [10], “Non-toxic”; in data set [12], 70%; in data set [13] it was 7.9%. The inhibition entry in data set [7] and in [11] was “inactive” in each case.
Consider `Nc1nc2[nH]cc(CCc3ccc(C(=O)N[C@@H](CCC(=O)O)C(=O)O)cc3)c2c(=O)[nH]1` [PEMETREXED], for which the K in data set [14] is 0.27 µM; in data set [15], 0.044 µM. In [16], the Drug uptake result is given as “Not Active”.
With `Nc1nc(N)c2c(CCCc3csc(C(=O)N[C@@H](CCC(=O)O)C(=O)O)c3)coc2n1`, the negative logarithm of the Ki (pKi) in data set [17] was 5.26. In addition, the inhibition entry in data set [7] and in [11] was “inactive” throughout. The pIC50 in [18] is 7.09.
